Bioassay records from PubChem BioAssay.
Shown are actives, neighbours in structure and some others; about 4.6% of the full set was active somewhere.
GPR7 antag: human neuropeptides B/W receptor 1 antagonism; P48145; GPR7-expressing cells, fluorescence antagonist assay; inhibition, % at 4.4 µM; 290,000 compounds, 1.1% hits; in the data active = inhibition above about 16%, passing the limit was not always enough;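 also: cells stimulated with the agonist NPW; 0% = agonist with vehicle and 100% = vehicle without agonist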
CHO parental Ca: counter-screen for OX1R antagonists: effect in parental CHO cells; parental CHO-K1, ATP-induced calcium, Fluo-8 fluorescence; AID 463079; inhibition, % at 5.6 µM; 330,000 compounds, 0.63% hits;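 active = inhibition above that plate's mean sample inhibition plus 3 SD, cut at about 26% in these data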;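 also: 0% = ATP-challenged DMSO wells and 100% = DMSO wells without ATP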
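Measured by: calcium-sensitive Fluo-8 fluorescence / Test system: CHO parental line / Controls: ATP-challenged DMSO wells low, unchallenged DMSO wells high / Measure: % inhibition / Compound: single nominal dose of 5.6 µM per compound / Replicates: single well per compound, no replicates / Reagent: ATP as calcium-mobilizing challenge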
TAAR1 antagonist: human TAAR1 antagonism. CHO RD-HGA16 TAAR1, Fluo-8 calcium fluorescence, antagonist. inhibition, % at 3 µM. 360,000 compounds, 1.5% hits. AID 624466;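 active = inhibition above a per-plate cutoff, the mean inhibition of test compounds on that plate plus 3 SD, cut at about 49% in these data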;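 also: 0% = DMSO plus EC80 beta-PEA response and 100% = DMSO alone without agonist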
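Test system: CHO RD-HGA16 cells bearing hTAAR1 | Reagent: β-PEA, EC80 | Compound dosing: 3 µM, single point | Schedule: Dye loading 75 min at 37 °C, then 30 min room temperature | Signal: Calcium fluorescence with Fluo-8 | Evaluation: Percent inhibition of PEA-evoked calcium signal, max/basal emission ratio | Control set: DMSO-only wells and EC80 β-PEA-stimulated wells | Repeats: Singlicate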
OX1R antag-1: blocks the human orexin 1 receptor. O43613. CHO/OX1R cells, Fluo-8 calcium fluorescence, orexin A. inhibition, % at 5 µM. 330,000 compounds, 0.43% hits. AID 434989;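 active = inhibition above its plate's threshold, mean inhibition of all tested compounds on the plate plus 3 SD, cut at about 37% in these data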;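 also: 0% = orexin A challenge wells and 100% = SB-334867-A antagonist wells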
Target sequence (O43613 whole entry, looked up): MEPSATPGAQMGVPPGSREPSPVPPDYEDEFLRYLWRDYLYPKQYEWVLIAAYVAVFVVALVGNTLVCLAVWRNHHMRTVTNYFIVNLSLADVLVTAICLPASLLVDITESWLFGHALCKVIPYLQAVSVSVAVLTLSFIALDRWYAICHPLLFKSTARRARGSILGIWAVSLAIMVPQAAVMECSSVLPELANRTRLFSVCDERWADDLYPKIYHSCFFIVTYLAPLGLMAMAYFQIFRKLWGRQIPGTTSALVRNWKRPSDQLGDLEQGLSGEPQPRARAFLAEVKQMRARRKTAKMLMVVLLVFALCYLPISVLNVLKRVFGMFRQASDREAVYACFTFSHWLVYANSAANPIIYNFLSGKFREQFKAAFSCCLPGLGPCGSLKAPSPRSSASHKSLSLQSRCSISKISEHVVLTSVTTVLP
TAAR1 ag: human TAAR1 agonism. AID 624467. CHO RD-HGA16 TAAR1, Fluo-8 calcium fluorescence; vehicle wells 0%, saturating PEA agonist 100%. 360,000 compounds, 0.99% hits. activation, % at 3 µM. Q96RJ0;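 active = activation above the mean activation of all test compounds in the run plus 3 SD, cut at about 38% in these data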
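Test system: RD-HGA16 (CHO) cells co-expressing Gα16 and hTAAR1 | Doses: Single dose, 3 µM | Schedule: 17-24 h seeding, 75 min 37 °C dye, 30 min RT | Evaluation: % activation from peak over basal fluorescence ratio, DMSO-to-PEA scaled | Technique: Kinetic Fluo-8 calcium fluorescence | Benchmarks: Low control DMSO, high control PEA (EC100)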
OX1R antag-2: OX1R (human) antagonism | AID 485270 | inhibition, % at 6.6 µM | 330,000 compounds, 1.8% hits | O43613 | OX1R-expressing cells, FRET antagonist read-out; in the data active = inhibition mostly above about 38%, no sharp cut-off; inactive = mostly below about 40%;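 also: 0% = agonist challenge alone and 100% = reference antagonist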
* marks the source's active call; other numbers are inactive results; x = no result given.

SMILES	GPR7 antag	CHO parental Ca	TAAR1 antagonist	OX1R antag-1	TAAR1 ag	OX1R antag-2
O=C(CCNC(=O)c1ccc(Br)cc1)NNC(=O)c1ccccc1	x	-5.9	-10.8	3.4	40.4*	-0.1
CC(C)=CCC/C(C)=C/CCC(C)NCCN1CCNCC1 (stereo unspecified)	24.5*	-24.8	x	-28.4	x	12.4
C[n+]1ccc(/C=N/Nc2nc(Cl)c(C#N)c(Cl)c2Cl)cc1	5.8	-7.1	3.7	0.4	3.8	54.2*
COCc1[nH]nc2c1C(c1ccc(C)cc1)NC2=O (stereo unspecified)	x	x	-6.8	x	1.0	x
CCCCN1C(=O)/C(=C/C=C2\Oc3ccccc3N2CC)SC1=S	10.5	x	89.7*	x	180.1*	x
CSc1ccccc1CNc1nc(NCC2CC2)nc2ccsc12	x	x	38.4	x	17.4	x
COc1ccc(COC(=O)CCNC(=O)c2ccc(Cl)cc2)cc1	x	-8.8	1.3	-10.8	-2.1	52.8*
CC(=O)C1=CCC(c2ccccc2)N(S(=O)(=O)c2ccc(Cl)cc2)C1 (stereo unspecified)	x	x	-4.0	x	1.8	x
CCCC[C@@H]1CNC(=O)C(=O)N1CCc1cccc(F)c1	x	x	-7.0	x	4.6	x
CCNC(=O)N1CCN(c2ccc(N3CCN(Cc4ccccc4)[C@H](C)C3)c(C)c2)[C@H](C)C1	x	x	-19.6	x	2.9	x
COc1ccc(NC(=O)/C=C/c2cc(Br)ccc2OC)cc1	2.1	-22.2	11.8	36.2	0.6	83.0*
Cn1cc(C(=O)Nc2ccc(Cl)c(Cl)c2)cn1	x	-4.8	-11.0	-1.0	11.5	8.6
Cc1cc(C(=O)COC(=O)c2ccc(N)c([N+](=O)[O-])c2)c(C)n1Cc1ccc2c(c1)OCO2	-5.3	-9.3	0.8	-8.8	0.3	5.3
C[C@@H]1COc2cc(N3CC[C@H](O)C3)ccc2S(=O)(=O)N1	x	x	-1.2	x	2.4	x
O=C(Cc1ccc(Cl)cc1)Nc1cccnc1Cl	x	x	1.2	x	1.6	x
Oc1ccc(Cl)cc1C=Nc1ccc2c3c(cccc13)CC2	4.4	59.4*	-9.0	62.2*	2.6	13.1
CCOC(=O)c1cc2c(=O)n3cccc(C)c3nc2n(CC(C)C)c1=NC(=O)c1ccco1	-6.3	-14.9	-36.8	-21.2	4.6	53.6*
COc1ccc(-c2cc(C(=O)NNC(=S)NC(=O)c3c(-c4ccccc4)noc3C)[nH]n2)cc1	-21.5	4.7	-21.0	-10.6	2.7	9.9
N#CCN1C(=S)N=C(Nc2cccc(Cl)c2)C12CCCCC2	-18.1	47.1*	-6.4	-10.7	12.3	42.5
Cc1ccc(S(=O)(=O)Nc2cc(C(C(=O)OC(C)C)C(=O)C(F)(F)F)c(O)c3ccccc23)c(C)c1 (stereo unspecified)	-10.7	30.5*	-19.0	50.7*	0.5	113.7*
O=C(Cc1c[nH]c2ccccc12)Nc1ccc(Nc2ccncc2)cc1	x	x	-6.4	x	1.1	x
Cc1cc(=O)[nH]c(SCC(=O)N2CCCC2)n1	x	-1.4	-11.2	-11.0	2.2	2.2
Cc1ccc(/C=C/c2ccc(N(C)C)cc2)[n+](C)c1	0.1	14.6	11.2	-7.7	1.5	39.5*
Cc1cc(=O)n2[nH]c(-c3ccccc3)cc2n1	4.6	-5.7	-18.3	-25.1	3.3	30.3
CCOc1ccccc1NC(=O)CCNC(=O)C1CCN(S(=O)(=O)c2ccccc2)CC1	x	x	-14.4	x	3.5	x
CC(C)n1[nH]c2ccccc2c1=O	x	x	-5.1	x	0.1	x
COc1cccc(CNC(=O)CCS(=O)(=O)c2cccc3nonc23)c1	-10.0	-16.4	-13.9	-13.8	11.0	59.1*
Cc1nc(-c2cccc(NC(=O)c3cccc(S(=O)(=O)N4CCCC4)c3)c2)cs1	x	-8.8	53.4*	4.1	8.9	9.6
Fc1ccc(-c2ccc3c(n2)CCCN3Cc2ccccc2C(F)(F)F)cc1	x	x	-33.9	x	-0.7	x
Cc1cc(C)c(C#N)c(SCc2[nH]nc3c2C(c2ccc(F)cc2)C(C#N)=C(N)O3)n1 (stereo unspecified)	15.8	-17.1	-6.3	-32.5	8.3	75.3*
